From ChEMBL document CHEMBL2331271, “Stereoselective synthesis of a new class of potent and selective inhibitors of human Δ8,7-sterol isomerase” (Bioorg Med Chem, 2013) come the findings set out here.

The test system of one test is Yarrowia lipolytica. Briefly: Antifungal activity against Yarrowia lipolytica assessed as inhibition of fungal growth. In kind it is functional. In short, it runs like this: (§1)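 MIC by DIN 58940-84 broth dilution, strains kept in log phase at 28 °C in yeast extract/peptone/glucose medium, 0.5 McFarland standard. Compounds in ethanol stock 0.8 mg/mL, tested at 50, 25 and 12.5 µg/mL in duplicate wells. Controls: sterility, ethanol-only, clotrimazole 0.5 µg/mL, ketoconazole series. MIC = lowest concentration giving visibly complete growth inhibition.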

A further test deals with Saccharomyces cerevisiae. Briefly: Antifungal activity against Saccharomyces cerevisiae assessed as inhibition of fungal growth. In kind it is functional. An outline of the steps:
as §1

The subject of another test is Nakaseomyces glabratus. In words: Antifungal activity against Candida glabrata assessed as inhibition of fungal growth. In kind it is functional. An outline of the steps: as §1
The target in test [1] is 3-beta-hydroxysteroid-Delta(8),Delta(7)-isomerase (Homo sapiens, UniProt Q15125). Briefly: Inhibition of delta8,7-sterol isomerase-mediated cholesterol biosynthesis in human HL60 cells assessed as increase in zymostenol accumulation. It counts as cell-based. To be noted: for inhibition: HL-60. An outline of the steps:
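HL-60 cells (10^6) incubated 24 h at 37 °C, 5% CO2 in lipid-free medium with 1% LPDS, with compound in ethanol at final 1 or 50 µM. Cells were then saponified in 1 M NaOH at 70 °C for 60 min, extracted into TBME with cholestane internal standard, and silylated with TSIM. The sterol pattern was read by GC-MS full scan, with sterols identified by retention time and MS against authentic samples.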

The subject of another test is HL-60. In words: Cytotoxicity against human HL60 cells by MTT assay. In kind it is cell-based. In short, it runs like this:
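Human leukemia HL-60 cells, kept in RPMI 1640 with 10% FBS without antibiotics at 37 °C, 5% CO2. Cytotoxicity by standard Mosmann MTT test. IC50 from dose-response curves run in triplicate, reported with 95% confidence interval and R2.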
On the technique in general: Tetrazolium dyes change colour on reduction, which living cells bring about.

Test [2] in a line: Selectivity index, ratio of cytotoxic IC50 against human HL60 cells to IC50 for delta8,7-sterol isomerase-mediated cholesterol biosynthesis in human HL60 cells. It counts as functional, HL-60. In short, it runs like this:
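Cytotoxicity IC50 from the HL-60 MTT test, in triplicate. Cholesterol biosynthesis IC50 came from HL-60 cells given graded inhibitor concentrations for 24 h in lipid-free medium with 1% LPDS plus 2-13C-acetate at final 62.5 µg/mL. Labelled cholesterol was measured by GC-MS (ions 372–379, 462–469), normalised to Bradford protein, and % inhibition fitted sigmoidally with bottom 0, in triplicate.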

pIC50: −log10 of the molar value. Converted amounts (≈) assume the structure as drawn. The source made the active and inactive calls. The calls are words filed in the database; no cut-off is given here.

3-beta-hydroxysteroid-Delta(8),Delta(7)-isomerase, sequence (Q15125 whole entry): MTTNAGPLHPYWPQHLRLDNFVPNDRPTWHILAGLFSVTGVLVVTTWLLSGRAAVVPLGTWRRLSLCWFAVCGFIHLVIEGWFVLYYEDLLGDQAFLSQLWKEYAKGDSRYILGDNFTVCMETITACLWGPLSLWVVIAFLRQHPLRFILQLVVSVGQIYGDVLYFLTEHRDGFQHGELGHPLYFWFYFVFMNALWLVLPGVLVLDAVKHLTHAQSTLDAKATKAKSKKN

As to `CC(C)CCC[C@@H](C)[C@H]1CC[C@@]2(C)[C@@H](O)[C@@H](NCc3ccc(I)o3)CC[C@]12C`, the minimal inhibitory concentration (MIC) with Yarrowia lipolytica, in the test on Saccharomyces cerevisiae and in the test on Nakaseomyces glabratus was 25 µg/mL (≈ 49.9 µM) in each case.

As for `CC(C)CCC[C@@H](C)[C@H]1CC[C@@]2(C)[C@H](O)[C@@H](NCc3ccc(I)o3)CC[C@]12C`, in test [1], the inhibition entry is “inactive”. Further, the MIC in the test on Yarrowia lipolytica, with Saccharomyces cerevisiae and with Nakaseomyces glabratus was 25 µg/mL (≈ 49.9 µM) throughout.

For the molecule `CC(C)CCC[C@@H](C)[C@H]1CC[C@@]2(C)C(=O)[C@@H](N3C(C)COCC3C)CC[C@]12C` (some centres undefined), the inhibition result in test [1] was “inactive”. For the same molecule, the minimal inhibitory concentration (MIC) in the test with Yarrowia lipolytica, with Saccharomyces cerevisiae and in the test with Nakaseomyces glabratus was 25 µg/mL (≈ 63.8 µM) throughout.

For the molecule `Clc1ccccc1C(c1ccccc1)(c1ccccc1)n1ccnc1` [CLOTRIMAZOLE], the MIC (usually the lowest concentration that inhibits growth of the organism) in the test with Yarrowia lipolytica came to 1 µg/mL (≈ 2.9 µM); in the test on Saccharomyces cerevisiae it was 0.5 µg/mL (≈ 1.45 µM); in the test on Nakaseomyces glabratus it was 2.5 µg/mL (≈ 7.25 µM).

With `COc1ccc(CN[C@H]2CC[C@]3(C)[C@@H]([C@H](C)CCCC(C)C)CC[C@@]3(C)[C@H]2O)cc1`, the MIC with Yarrowia lipolytica, in the test on Saccharomyces cerevisiae and in the test on Nakaseomyces glabratus was 25 µg/mL (≈ 60.1 µM) each time.

Regarding `CC(C)CCC[C@@H](C)[C@H]1CC[C@@]2(C)[C@H](O)[C@@H](NCc3ccoc3)CC[C@]12C`, the inhibition entry in test [1] is “inactive”. The minimal inhibitory concentration (MIC) in the test with Yarrowia lipolytica, in the test on Saccharomyces cerevisiae and in the test with Nakaseomyces glabratus was 25 µg/mL (≈ 66.6 µM) in each case.

Regarding `CC(C)CCC[C@@H](C)[C@H]1CC[C@@]2(C)[C@@H](O)[C@@H](N(C)C)CC[C@]12C`, the negative-log IC50 (pIC50) – broadly, the negative decadic logarithm of the IC50, by convention in mol/L – was 4.77 in the test with HL-60 and 6.24 in test [1]. Also, the minimum inhibitory concentration (MIC) with Yarrowia lipolytica, with Saccharomyces cerevisiae and in the test on Nakaseomyces glabratus was 25 µg/mL (≈ 77.3 µM) each time.

Regarding `CC(C)CCC[C@@H](C)[C@H]1CC[C@@]2(C)[C@@H](O)[C@@H](NCc3ccoc3)CC[C@]12C`, the MIC in the test on Yarrowia lipolytica, in the test with Saccharomyces cerevisiae and in the test with Nakaseomyces glabratus was 25 µg/mL (≈ 66.6 µM) throughout.

`CC(C)CCC[C@@H](C)[C@H]1CC[C@@]2(C)[C@@H](O)[C@@H](N(C)Cc3ccccc3)CC[C@]12C`: the Ratio IC50 in test [2] amounted to 636. Further, the negative-log IC50 (pIC50) in the test on HL-60 is 5.15; in test [1], 7.96. Besides, the minimal inhibitory concentration (MIC) with Yarrowia lipolytica, with Saccharomyces cerevisiae and with Nakaseomyces glabratus was 25 µg/mL (≈ 62.6 µM) in each case.

Take `COc1ccc(CN[C@H]2CC[C@]3(C)[C@@H]([C@H](C)CCCC(C)C)CC[C@@]3(C)[C@H]2O)c(OC)c1`: the MIC with Yarrowia lipolytica, in the test with Saccharomyces cerevisiae and with Nakaseomyces glabratus was 25 µg/mL (≈ 56.1 µM) each time.

Turning to `CC(C)CCC[C@@H](C)[C@H]1CC[C@@]2(C)[C@H](O)[C@@H](NCc3ccc(Cl)cc3Cl)CC[C@]12C`, the inhibition result in test [1] was “inactive”. Besides, the MIC in the test with Yarrowia lipolytica, in the test on Saccharomyces cerevisiae and with Nakaseomyces glabratus was 25 µg/mL (≈ 55 µM) throughout.

As for `C=CCCCN[C@H]1CC[C@]2(C)[C@@H]([C@H](C)CCCC(C)C)CC[C@@]2(C)[C@H]1O`, the figures for the negative-log IC50 (pIC50) (in the test on HL-60; in test [1]) were 4.82 and 7.24, respectively. Moreover, the minimal inhibitory concentration (MIC) in the test on Yarrowia lipolytica, in the test with Saccharomyces cerevisiae and in the test with Nakaseomyces glabratus was 25 µg/mL (≈ 68.8 µM) throughout.

For the molecule `CC(C)CCC[C@@H](C)[C@H]1CC[C@@]2(C)[C@@H](O)[C@@H](N)CC[C@]12C`, the values for the pIC50 (in the test with HL-60; in test [1]) were 4.96 and 6.24, respectively. The minimum inhibitory concentration (MIC) in the test with Yarrowia lipolytica, in the test on Saccharomyces cerevisiae and with Nakaseomyces glabratus was 25 µg/mL (≈ 84.6 µM) throughout.

With `CC(C)CCC[C@@H](C)[C@H]1CC[C@@]2(C)[C@@H](O)[C@@H](N(Cc3ccccc3)Cc3ccccc3)CC[C@]12C`, the pIC50 in the test on HL-60 is 4.57; in test [1], < 6.00. Further, the MIC in the test on Yarrowia lipolytica, in the test on Saccharomyces cerevisiae and in the test on Nakaseomyces glabratus was 25 µg/mL (≈ 52.5 µM) each time.

Regarding `CCN[C@H]1CC[C@]2(C)[C@@H]([C@H](C)CCCC(C)C)CC[C@@]2(C)[C@H]1O`, the MIC in the test with Yarrowia lipolytica, in the test with Saccharomyces cerevisiae and in the test with Nakaseomyces glabratus was 25 µg/mL (≈ 77.3 µM) throughout.

In the case of `Cc1cccc(N[C@H]2CC[C@]3(C)[C@@H]([C@H](C)CCCC(C)C)CC[C@@]3(C)C2=O)c1C`, the inhibition result in test [1] is “inactive”. Besides, the MIC with Yarrowia lipolytica, in the test with Saccharomyces cerevisiae and in the test with Nakaseomyces glabratus was 25 µg/mL (≈ 62.9 µM) throughout.

`CC(C)CCC[C@@H](C)[C@H]1CC[C@@]2(C)[C@H](O)[C@@H](NCc3cccc(Cl)c3Cl)CC[C@]12C`: the inhibition result in test [1] was “inactive”. Moreover, the MIC in the test with Yarrowia lipolytica, in the test on Saccharomyces cerevisiae and in the test on Nakaseomyces glabratus was 25 µg/mL (≈ 55 µM) each time.

`CC(C)CCC[C@@H](C)[C@H]1CC[C@@]2(C)[C@@H](O)[C@@H](NCc3cccc(Cl)c3)CC[C@]12C`: the minimum inhibitory concentration (MIC) with Yarrowia lipolytica, in the test with Saccharomyces cerevisiae and in the test on Nakaseomyces glabratus was 25 µg/mL (≈ 59.5 µM) throughout.

As to `CC(C)CCC[C@@H](C)[C@H]1CC[C@@]2(C)[C@@H](O)[C@@H](NCc3cccnc3)CC[C@]12C`, the minimum inhibitory concentration (MIC) in the test with Yarrowia lipolytica, with Saccharomyces cerevisiae and in the test on Nakaseomyces glabratus was 25 µg/mL (≈ 64.7 µM) each time.

`Cc1cccc(N[C@H]2CC[C@]3(C)[C@@H]([C@H](C)CCCC(C)C)CC[C@@]3(C)[C@H]2O)c1C` (mixture of isomers): the MIC in the test with Yarrowia lipolytica, with Saccharomyces cerevisiae and in the test with Nakaseomyces glabratus was 25 µg/mL in each case.

Consider `CC(C)CCC[C@@H](C)[C@H]1CC[C@@]2(C)C(=O)[C@@H](N3CCN(C)CC3)CC[C@]12C`, for which the inhibition entry in test [1] is “inactive”. In addition, the MIC in the test with Yarrowia lipolytica, with Saccharomyces cerevisiae and in the test with Nakaseomyces glabratus was 25 µg/mL (≈ 66.4 µM) in each case.

For the molecule `CC(C)CCC[C@@H](C)[C@H]1CC[C@@]2(C)[C@@H](O)[C@@H](NCc3cccc(Cl)c3Cl)CC[C@]12C`, the MIC in the test with Yarrowia lipolytica, in the test on Saccharomyces cerevisiae and in the test on Nakaseomyces glabratus was 25 µg/mL (≈ 55 µM) in each case.

Take `C=CCCCN[C@H]1CC[C@]2(C)[C@@H]([C@H](C)CCCC(C)C)CC[C@@]2(C)[C@@H]1O`: the inhibition result in test [1] was “inactive”. Also, the MIC in the test with Yarrowia lipolytica, in the test on Saccharomyces cerevisiae and with Nakaseomyces glabratus was 25 µg/mL (≈ 68.8 µM) throughout.

For `CC(C)CCC[C@@H](C)[C@H]1CC[C@@]2(C)C(=O)[C@@H](N(C)C)CC[C@]12C`, the inhibition result in test [1] is “inactive”. Further, the minimal inhibitory concentration (MIC) with Yarrowia lipolytica, with Saccharomyces cerevisiae and with Nakaseomyces glabratus was 25 µg/mL (≈ 77.7 µM) in each case.

Consider `C=CCCCN(Cc1ccccc1)[C@H]1CC[C@]2(C)[C@@H]([C@H](C)CCCC(C)C)CC[C@@]2(C)[C@H]1O`, for which the negative-log IC50 (pIC50) was 4.77 in the test with HL-60 and 7.09 in test [1]. The minimum inhibitory concentration (MIC) in the test on Yarrowia lipolytica, with Saccharomyces cerevisiae and in the test on Nakaseomyces glabratus was 25 µg/mL (≈ 55.1 µM) each time.

Turning to `C=CCCCN(C)[C@H]1CC[C@]2(C)[C@@H]([C@H](C)CCCC(C)C)CC[C@@]2(C)[C@H]1O`, the “Ratio IC50” value in test [2] was 390. Further, the pIC50 is 5.15 with HL-60 and 7.74 in test [1]. Also, the MIC in the test on Yarrowia lipolytica, in the test with Saccharomyces cerevisiae and with Nakaseomyces glabratus was 25 µg/mL (≈ 66.2 µM) throughout.

For the molecule `CC(C)CCC[C@@H](C)[C@H]1CC[C@@]2(C)[C@@H](O)[C@@H](N3CCN(C)CC3)CC[C@]12C`, the minimum inhibitory concentration (MIC) in the test with Yarrowia lipolytica, in the test on Saccharomyces cerevisiae and with Nakaseomyces glabratus was 25 µg/mL (≈ 66 µM) each time.

For the molecule `CC(C)CCC[C@@H](C)[C@H]1CC[C@@]2(C)[C@@H](O)[C@@H](N3CC(C)OC(C)C3)CC[C@]12C` (mixture of isomers), the MIC in the test on Yarrowia lipolytica, with Saccharomyces cerevisiae and with Nakaseomyces glabratus was 25 µg/mL each time.

With `CC(C)CCC[C@@H](C)[C@H]1CC[C@@]2(C)[C@@H](O)[C@@H](NCc3ccccc3)CC[C@]12C`, the pIC50 is 5.10 in the test on HL-60 and 7.82 in test [1]. The minimum inhibitory concentration (MIC) in the test on Yarrowia lipolytica, in the test on Saccharomyces cerevisiae and with Nakaseomyces glabratus was 25 µg/mL (≈ 64.8 µM) each time.

Consider `CC(C)CCC[C@@H](C)[C@H]1CC[C@@]2(C)[C@H](O)[C@@H](NCc3cccc(Cl)c3)CC[C@]12C`, for which the inhibition entry in test [1] is “inactive”. In addition, the minimum inhibitory concentration (MIC) in the test on Yarrowia lipolytica, in the test on Saccharomyces cerevisiae and in the test with Nakaseomyces glabratus was 25 µg/mL (≈ 59.5 µM) throughout.

Consider `CC(C)CCC[C@@H](C)[C@H]1CC[C@@]2(C)C(=O)[C@@H](NCc3cccnc3)CC[C@]12C`, for which the inhibition result in test [1] was “inactive”. Moreover, the minimum inhibitory concentration (MIC) in the test with Yarrowia lipolytica, in the test on Saccharomyces cerevisiae and with Nakaseomyces glabratus was 25 µg/mL (≈ 65 µM) in each case.

Consider `CC(C)CCC[C@@H](C)[C@H]1CC[C@@]2(C)[C@@H](O)[C@@H](NCc3ccc(Cl)cc3Cl)CC[C@]12C`, for which the MIC with Yarrowia lipolytica, with Saccharomyces cerevisiae and in the test on Nakaseomyces glabratus was 25 µg/mL (≈ 55 µM) each time.

With `CC(C)CCC[C@@H](C)[C@H]1CC[C@@]2(C)[C@H](O)[C@@H](NCc3ccccc3)CC[C@]12C`, the inhibition result in test [1] is “inactive”. Moreover, the minimum inhibitory concentration (MIC) in the test on Yarrowia lipolytica, in the test with Saccharomyces cerevisiae and in the test on Nakaseomyces glabratus was 25 µg/mL (≈ 64.8 µM) in each case.
